# Laboratory results reported in ChEMBL document CHEMBL1156107, “Synthesis of new alkylaminooxysterols with potent cell differentiating activities: identification of leads for the treatment of cancer and neurodegenerative diseases” (J Med Chem, 2009).
# The source made the active and inactive calls. No cut-off for these calls is given here.
# How the values were obtained:
# [1] = tested on: U-937; test: Induction of dendrite out growth in IL-4/GMCSF-stimulated human U937 cells assessed as dendrite length at 100 nM after 48 hrs by light microscopy; type: functional
# Summary of the method: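 U937 cells at 1.1 × 10⁶ cells/mL were primed with 10 ng/mL PMA for 48 h in RPMI with 10% heat-inactivated serum. Adherent cells were then given 100 ng/mL IL-4 plus 100 ng/mL GM-CSF or 100 nM compound for 48 h. Dendrite length scored by light microscopy, from none to over 100 μm with a contact network.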
# [2] = tested on: U-937; test: Cytotoxicity against human U937 cells after 3 days by trypan blue exclusion assay; type: functional, cell-based
# Summary of the method: (§1)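 U937 and P19 cells treated with compound. Cell death scored by trypan blue exclusion, with cells scraped, suspended in 0.25% w/v trypan blue in PBS and counted in a Malassez cell. IC50 is the concentration giving 50% cytotoxicity.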
# [3] = tested on: P19; test: Induction of dendrite out growth in IL-4/GMCSF-stimulated mouse P19 cells assessed as dendrite length at 100 nM after 48 hrs by light microscopy; type: functional
# [4] = tested on: P19; test: Cytotoxicity against mouse P19 cells after 3 days by trypan blue exclusion assay; type: functional, cell-based; summary of the method: as §1
# [5] = tested on: U-937; test: Cytotoxicity against human U937 cells up to 20 uM after 3 days by trypan blue exclusion assay; type: functional, cell-based; summary of the method: as §1
# [6] = tested on: P19; test: Cytotoxicity against mouse P19 cells up to 20 uM after 3 days by trypan blue exclusion assay; type: functional, cell-based; summary of the method: as §1
# [7] = tested on: MCF7; test: Induction of human MCF7 cell differentiation assessed as stimulation of milk fat globulin expression at 5 uM after 48 hrs by immunocytochemistry; type: functional, cell-based
# [8] = tested on: MCF7; test: Induction of human MCF7 cell differentiation assessed as lipid accumulation in intracytoplasmic vesicle at 5 uM after 48 hrs by oil red O staining-based light microscopy; type: functional
# Summary of the method: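 MCF-7 cells on glass coverslips treated with drug, fixed in 3.7% paraformaldehyde for 1 h at room temperature, and stained with oil red O in 60% isopropanol with hematoxylin counterstain. Dye extracted with isopropanol and read at 510 nm, with control subtracted and the value normalized to SYBR green DNA stain.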
# [9] = tested on: MCF7; test: Induction of human MCF7 cell differentiation assessed as milk fat accumulation in intracytoplasmic vesicle at 5 uM after 48 hrs by Bligh and Dyer method; type: functional, cell-based
# Summary of the method: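 MCF-7 cells (5 million) exposed to vehicle or compound for 48 h, washed three times in PBS. Lipids extracted by the Bligh and Dyer method and triglycerides quantified.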
# [10] = species on record: Homo sapiens; test: Plasma concentration healthy human; type: ADME, organism-based; conditions: in vivo
# [11] = tested on: KG-1; test: Cytotoxicity against human KG1 cells after 72 hrs by trypan blue exclusion assay; type: functional, cell-based
# Summary of the method: (§2)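 Cells were exposed for 72 h to the test agent at increasing concentrations from 10 nM to 20 μM, at 37 °C in humidified 5% CO2. Cells were scraped and resuspended in 0.25% w/v trypan blue in PBS, and dead cells were counted under a light microscope in a Malassez chamber. IC50 is the concentration giving 50% cytotoxicity. Values are mean ± SE of three independent experiments, each run in duplicate.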
# [12] = tested on: A549; test: Cytotoxicity against human A549 cells after 72 hrs by trypan blue exclusion assay; type: functional, cell-based; summary of the method: as §2
# [13] = tested on: U-87MG ATCC; test: Cytotoxicity against human U87 cells after 72 hrs by trypan blue exclusion assay; type: functional, cell-based; summary of the method: as §2
# [14] = tested on: NB-4; test: Cytotoxicity against human NB4 cells after 72 hrs by trypan blue exclusion assay; type: functional, cell-based; summary of the method: as §2
# [15] = tested on: HCT-8; test: Cytotoxicity against human HCT8 cells after 72 hrs by trypan blue exclusion assay; type: functional, cell-based; summary of the method: as §2
# [16] = tested on: N2a; test: Cytotoxicity against mouse Neuro2a cells after 72 hrs by trypan blue exclusion assay; type: functional, cell-based; summary of the method: as §2
# [17] = tested on: SK-N-SH; test: Cytotoxicity against human SK-N-SH cells after 72 hrs by trypan blue exclusion assay; type: functional, cell-based; summary of the method: as §2
# [18] = tested on: SH-SY5Y; test: Cytotoxicity against human SH-SY5Y cells after 72 hrs by trypan blue exclusion assay; type: functional, cell-based; summary of the method: as §2
# [19] = tested on: SK-MEL-28; test: Cytotoxicity against human SK-MEL-28 cells after 72 hrs by trypan blue exclusion assay; type: functional, cell-based; summary of the method: as §2
# [20] = tested on: P19; test: Cytotoxicity against mouse P19 cells after 72 hrs by trypan blue exclusion assay; type: functional, cell-based; summary of the method: as §2
# [21] = tested on: TS/A; test: Cytotoxicity against mouse TSA cells after 72 hrs by trypan blue exclusion assay; type: functional, cell-based; summary of the method: as §2
# [22] = tested on: U-937; test: Cytotoxicity against human U937 cells after 72 hrs by trypan blue exclusion assay; type: functional, cell-based; summary of the method: as §2
# [23] = tested on: MCF7; test: Cytotoxicity against human MCF7 cells after 72 hrs by trypan blue exclusion assay; type: functional, cell-based; summary of the method: as §2
# [24] = tested on: B16-F10; test: Cytotoxicity against mouse B16F10 cells after 72 hrs by trypan blue exclusion assay; type: functional, cell-based; summary of the method: as §2
# [25] = tested on: SW-620; test: Cytotoxicity against human SW620 cells after 72 hrs by trypan blue exclusion assay; type: functional, cell-based; summary of the method: as §2
# [26] = Homo sapiens, U-937, 72 h, read-out: IC50
# [27] = Mus musculus, P19, 72 h, read-out: IC50
SMILES,Activity [1],"IC50 [2, 26] [µM]",Activity [3],"IC50 [4, 27] [µM]",IC50 ([2]; u-937),IC50 ([4]; p19),further results
CC(C)CCC[C@@H](C)[C@H]1CC[C@H]2[C@@H]3C[C@@H](NCCCCN)[C@@]4(O)C[C@@H](O)CC[C@]4(C)[C@H]3CC[C@]12C,5 um,2.1,10 um,2.6,,,
CC(C)CCC[C@@H](C)[C@H]1CC[C@H]2C3=C[C@@H](NCCCNCCCCNCCCN)[C@@]4(O)C[C@@H](O)CC[C@]4(C)[C@H]3CC[C@]12C,<5 um,,10 um,,Not Active,Not Active,
CC(C)CCC[C@@H](C)[C@H]1CC[C@H]2C3=C[C@@H](NCCCCN)[C@@]4(O)C[C@@H](O)CC[C@]4(C)[C@H]3CC[C@]12C,5 um,2.6,50 um,2.8,,,
CC[C@H](CC[C@@H](C)[C@H]1CC[C@H]2[C@@H]3C[C@@H](NCCc4c[nH]cn4)[C@@]4(O)C[C@@H](O)CC[C@]4(C)[C@H]3CC[C@]12C)C(C)C,50 um,1.1,50 um,2.5,,,
CC(C)CCC[C@@H](C)[C@H]1CC[C@H]2[C@@H]3C[C@@H](NCCCCNCCCN)[C@@]4(O)C[C@@H](O)CC[C@]4(C)[C@H]3CC[C@]12C,<5 um,,50 um,,Not Active,Not Active,Activity [5]: inactive; Activity [6]: inactive
CC(C)CCC[C@@H](C)[C@H]1CC[C@H]2C3=C[C@@H]4O[C@@]45C[C@@H](O)CC[C@]5(C)[C@H]3CC[C@]12C,inactive,,inactive,,Not Active,Not Active,
CC(C)CCC[C@@H](C)[C@H]1CC[C@H]2[C@@H]3C[C@@H](NCCCNCCCCNCCCN)[C@@]4(O)C[C@@H](O)CC[C@]4(C)[C@H]3CC[C@]12C,<5 um,,10 um,,Not Active,Not Active,
C[C@]12CC[C@H]3[C@@H](C[C@@H](NCCc4c[nH]cn4)[C@@]4(O)C[C@@H](O)CC[C@]34C)[C@@H]1CC[C@@H]2O,inactive,9.8,inactive,7.3,,,
CC(C)CCC[C@@H](C)[C@H]1CC[C@H]2C3=C[C@@H](NCCCCNCCCN)[C@@]4(O)C[C@@H](O)CC[C@]4(C)[C@H]3CC[C@]12C,<5 um,,50 um,,Not Active,Not Active,
CC/C(=C(\c1ccccc1)c1ccc(OCCN(C)C)cc1)c1ccccc1,,,,,,,Activity [7]: Active; Activity [8]: Active; Activity [9]: Active
CCCC(=O)O[C@H]1CC[C@]2(C)[C@H]3CC[C@]4(C)[C@@H]([C@H](C)CCCC(C)C)CC[C@H]4[C@@H]3C[C@@H](NCCc3c[nH]cn3)[C@@]2(O)C1,inactive,8.2,inactive,9.4,,,
NCCCCN [PUTRESCINE],inactive,,inactive,,Not Active,Not Active,
NCCCCNCCCN [SPERMIDINE],inactive,,inactive,,Not Active,Not Active,
CC(C)CCC[C@@H](C)[C@H]1CC[C@H]2[C@@H]3C[C@H]4O[C@]45C[C@@H](O)CC[C@]5(C)[C@H]3CC[C@]12C,inactive,,inactive,,Not Active,Not Active,concentration [10]: 1 nM
CC(C)CCC[C@@H](C)[C@H]1CC[C@H]2[C@@H]3C[C@@H](n4cnc(CCN)c4)[C@@]4(O)C[C@@H](O)CC[C@]4(C)[C@H]3CC[C@]12C,<5 um,7.7,<5 um,8.9,,,Activity [11]: inactive; Activity [12]: inactive; Activity [13]: inactive; Activity [14]: inactive; Activity [15]: inactive; Activity [16]: inactive; Activity [17]: inactive; Activity [18]: inactive; Activity [19]: inactive; Activity [20]: inactive; Activity [21]: inactive; Activity [22]: inactive; Activity [23]: inactive; Activity [24]: inactive; Activity [25]: inactive
CC(=O)O[C@H]1CC[C@]2(C)[C@H]3CC[C@]4(C)[C@@H]([C@H](C)CCCC(C)C)CC[C@H]4[C@@H]3C[C@@H]3O[C@@]32C1,inactive,,inactive,,Not Active,Not Active,
CCCC(=O)O[C@H]1CC[C@]2(C)[C@H]3CC[C@]4(C)[C@@H]([C@H](C)CCCC(C)C)CC[C@H]4[C@@H]3C[C@@H]3O[C@@]32C1,inactive,,inactive,,Not Active,Not Active,
NCCCNCCCCNCCCN [SPERMINE],inactive,,inactive,,Not Active,Not Active,
CC(C)CCC[C@@H](C)[C@H]1CC[C@H]2[C@@H]3C[C@@H](NCCCNCCCCN)[C@@]4(O)C[C@@H](O)CC[C@]4(C)[C@H]3CC[C@]12C,<5 um,,50 um,,Not Active,Not Active,
CC(=O)O[C@H]1CC[C@]2(C)[C@H]3CC[C@]4(C)[C@@H]([C@H](C)CCCC(C)C)CC[C@H]4[C@@H]3C[C@@H](NCCc3c[nH]cn3)[C@@]2(O)C1,50 um,0.9,50 um,2.5,,,
CC(C)CCC[C@@H](C)[C@H]1CC[C@H]2C3=C[C@@H](NCCc4c[nH]cn4)[C@@]4(O)C[C@@H](O)CC[C@]4(C)[C@H]3CC[C@]12C,<5 um,7.6,5 um,5.3,,,
CC(C)CCC[C@@H](C)[C@H]1CC[C@H]2[C@@H]3CC=C4C[C@@H](O)CC[C@]4(C)[C@H]3CC[C@]12C [CHOLESTEROL],inactive,,inactive,,Not Active,Not Active,
CC[C@H](CC[C@@H](C)[C@H]1CC[C@H]2[C@@H]3C[C@@H]4O[C@@]45C[C@@H](O)CC[C@]5(C)[C@H]3CC[C@]12C)C(C)C,inactive,,inactive,,Not Active,Not Active,
CC(C)CCC[C@@H](C)[C@H]1CC[C@H]2[C@@H]3C[C@@H]4O[C@@]45C[C@@H](O)CC[C@]5(C)[C@H]3CC[C@]12C,inactive,,inactive,,Not Active,Not Active,concentration [10]: 1 nM
C[C@]12CC[C@H]3[C@@H](C[C@@H]4O[C@@]45C[C@@H](O)CC[C@]35C)[C@@H]1CC[C@@H]2O,inactive,,inactive,,Not Active,Not Active,
NCCc1c[nH]cn1 [HISTAMINE],inactive,,inactive,,Not Active,Not Active,
